Assay results as given in ChEMBL document CHEMBL3585270, “Discovery of oxime-bearing naphthalene derivatives as a novel structural type of Nrf2 activators” (Bioorg Med Chem, 2015).
Activity calls are given as the source filed them. The calls are words filed in the database; no cut-off is given here.

Tests used:
[1] = Cytotoxicity against human NPC-TW01 cells assessed as reduction in cell viability by MTT assay; type: cell-based
Outline: (§1)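 Cells cultured in MEM or RPMI1640 with 10% FBS, 37 °C, 5% CO₂. After compound exposure, 5 µg/ml MTT in MEM for 2 h at 37 °C, then solubilized overnight at 37 °C (40% DMF, 20% SDS); absorbance at 570 nm. IC50 taken from linear portion of curve as concentration cutting absorbance 50% versus control.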

[2] = tested on: NCI-H226; test: Cytotoxicity against human NCI-H226 cells assessed as reduction in cell viability by MTT assay; type: cell-based; outline: as §1
[3] = tested on: Jurkat; test: Cytotoxicity against human Jurkat cells assessed as reduction in cell viability by MTT assay; type: cell-based; outline: as §1
[4] = biological target: T1, Nuclear factor erythroid 2-related factor 2 (Homo sapiens) (UniProt Q16236); test: Activation of Nrf2 in human NPC-TW01 or HONE1 cells expressing ARE-luciferase at 20 uM incubated for 16 hrs by luciferase reporter gene assay relative to untreated control; type: cell-based
T1 sequence (whole entry): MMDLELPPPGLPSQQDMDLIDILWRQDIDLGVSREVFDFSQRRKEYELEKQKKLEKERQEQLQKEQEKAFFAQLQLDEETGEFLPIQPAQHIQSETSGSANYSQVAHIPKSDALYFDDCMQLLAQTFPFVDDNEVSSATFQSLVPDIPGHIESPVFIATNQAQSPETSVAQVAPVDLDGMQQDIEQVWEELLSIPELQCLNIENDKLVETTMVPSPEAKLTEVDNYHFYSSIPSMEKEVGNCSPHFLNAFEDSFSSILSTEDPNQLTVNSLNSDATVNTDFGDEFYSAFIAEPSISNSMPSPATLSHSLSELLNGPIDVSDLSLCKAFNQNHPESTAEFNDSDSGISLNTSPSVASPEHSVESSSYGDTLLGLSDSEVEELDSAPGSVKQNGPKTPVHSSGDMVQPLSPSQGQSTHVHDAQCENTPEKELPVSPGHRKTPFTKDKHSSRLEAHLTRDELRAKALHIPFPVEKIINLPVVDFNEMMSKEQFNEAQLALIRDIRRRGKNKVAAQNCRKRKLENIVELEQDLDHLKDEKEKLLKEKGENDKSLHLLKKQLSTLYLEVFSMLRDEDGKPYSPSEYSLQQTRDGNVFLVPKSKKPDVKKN

[5] = tested on: NPC-TW01; test: Inhibition of H2O2-induced intracellular oxidative stress in human NPC-TW01 cells expressing pGL4-9ARE at 20 uM pre-treated for 6 hrs before H2O2 challenge for 16 hrs by DCFH-DA dye based flow cytometry; type: functional, cell-based
Outline: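 TW01-pGL4-9ARE cells, 1 × 10⁵ per well, grown overnight, pre-treated 20 µM for 6 h, then 500 µM H2O2 for 16 h. Stained with 20 µM DCFH-DA 30 min at 37 °C, resuspended in PBS, analysed by flow cytometry; geometric mean fluorescence reported, p < 0.05 versus H2O2 alone.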

[6] = biological target: T1, Nuclear factor erythroid 2-related factor 2 (Homo sapiens); test: Activation of Nrf2 in human NPC-TW01 or HONE1 cells expressing ARE-luciferase at 20 uM incubated for 16 hrs in presence of PKC signaling inhibitor staurosporine by luciferase reporter gene assay relative to untreated control; type: cell-based
[7] = tested on: NPC-TW01; test: Effect on Nrf2 protein expression in human NPC-TW01 cells expressing pGL4-9ARE incubated for 6 and 12 hrs by Western blot method; type: functional, cell-based
Outline: (§2)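 TW01-pGL4-9ARE cells treated and harvested at set times; lysed in NP-40 buffer with phosphatase/protease inhibitors, protein by BCA. 40 µg lysate on 10% SDS-PAGE, PVDF transfer, 5% BSA/TBS-Tween block; primary antibodies (p-Nrf2 Ser40, total Nrf2, actin) overnight at 4 °C, HRP secondary 1 h room temperature; imaged by chemiluminescence imager.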

[8] = biological target: T1, Nuclear factor erythroid 2-related factor 2 (Homo sapiens); test: Induction of Nrf2 Ser40 phosphorylation in human NPC-TW01 cells expressing pGL4-9ARE incubated for 6 and 12 hrs by Western blot method; type: cell-based; outline: as §2

| SMILES | IC50 [1] | IC50 [2] | IC50 [3] | fold change (FC) [4] | inhibition [5] | Activity [6] | Activity [7] | Activity [8] |
| --- | --- | --- | --- | --- | --- | --- | --- | --- |
| COc1ccc(OC)c(/C(COc2ccc3ccccc3c2)=N/O)c1 | 16.7 µM | 8.6 µM | 10.1 µM | 0.65 |  |  |  |  |
| O/N=C(\COc1ccc2ccccc2c1)c1ccccc1 | > 50 µM | > 50 µM | > 50 µM | 3.49 | Active | inactive | inactive | Active |
| O/N=C(\COc1cccc2ccccc12)c1ccc(Br)cc1 | > 50 µM | > 50 µM | > 50 µM | 1.03 |  |  |  |  |
| O/N=C(\COc1ccc2ccccc2c1)c1ccc(-c2ccccc2)cc1 | > 50 µM | > 50 µM | > 50 µM | 1.18 |  |  |  |  |
| O/N=C(\COc1cccc2ccccc12)c1ccc(-c2ccccc2)cc1 | > 50 µM | > 50 µM | > 50 µM | 1.19 |  |  |  |  |
| O/N=C(\COc1cccc2ccccc12)c1ccc2ccccc2c1 | 36.1 µM | 38.9 µM | > 50 µM | 1.25 |  |  |  |  |
| O/N=C(\COc1ccc2ccccc2c1)c1ccc(Cl)cc1 | 26 µM | 34.9 µM | 37.3 µM | 1.07 |  |  |  |  |
| O/N=C(\COc1cccc2ccccc12)c1ccccc1 | > 50 µM | 47.1 µM | > 50 µM | 1.14 |  |  |  |  |
| O/N=C(\COc1ccc2ccccc2c1)c1ccc2ccccc2c1 | > 50 µM | 37.1 µM | 24.3 µM | 1.36 |  |  |  |  |
| COc1ccc(/C(COc2cccc3ccccc23)=N/O)cc1 | 32.3 µM | 36.7 µM | 31.8 µM | 1.1 |  |  |  |  |
| COc1ccc(/C(COc2ccc3ccccc3c2)=N/O)cc1 | > 50 µM | > 50 µM | 35.8 µM | 1.65 | Active | inactive | inactive | Active |
| C/C(COc1cccc2ccccc12)=N\O | > 50 µM | > 50 µM | > 50 µM | 1.17 |  |  |  |  |
| O/N=C(\COc1ccc2ccccc2c1)c1ccc(C(F)(F)F)cc1 | 30.7 µM | 34.1 µM | 36.2 µM | 1.05 |  |  |  |  |
| O/N=C(\COc1cccc2ccccc12)c1ccc(Cl)cc1 | > 50 µM | > 50 µM | > 50 µM | 1 |  |  |  |  |
| C/C(COc1ccc2ccccc2c1)=N\O | > 50 µM | > 50 µM | > 50 µM | 2.04 | Active | inactive | inactive | Active |
| O/N=C(\COc1cccc2ccccc12)c1ccc(C(F)(F)F)cc1 | 46.4 µM | > 50 µM | > 50 µM | 1.01 |  |  |  |  |
| O/N=C(\COc1ccc2ccccc2c1)c1ccc(Br)cc1 | 27.9 µM | 39.1 µM | 47.2 µM | 0.95 |  |  |  |  |
| O/N=C(\COc1cccc2ccccc12)c1ccc(F)cc1 | > 50 µM | > 50 µM | > 50 µM | 1.09 |  |  |  |  |
| COc1ccc(OC)c(/C(COc2cccc3ccccc23)=N/O)c1 | 32.3 µM | 41.5 µM | > 50 µM | 0.93 |  |  |  |  |
| CC(C)(C)c1cc(O)ccc1O |  |  |  | 1.77 |  |  |  |  |
| O/N=C(\COc1ccc2ccccc2c1)c1ccc(F)c(F)c1 | 36.1 µM | 42.8 µM | 44.6 µM | 1.42 |  |  |  |  |
| O/N=C(\COc1cccc2ccccc12)c1ccc(F)c(F)c1 | 36.8 µM | > 50 µM | 42.6 µM | 0.86 |  |  |  |  |
| O/N=C(\COc1ccc2ccccc2c1)c1ccc(F)cc1 | > 50 µM | > 50 µM | > 50 µM | 2.61 | Active | inactive | inactive | Active |
